Results as given in ChEMBL document CHEMBL4219124, “Alleviating CYP and hERG liabilities by structure optimization of dihydrofuran-fused tricyclic benzo[d]imidazole series - Potent, selective and orally efficacious microsomal prostaglandin E synthase-1 (mPGES-1) inhibitors: Part-2” (Bioorg Med Chem Lett, 2018).
Residue numbers refer to the chain shown, from its start.

Columns and labels:
[1] = Ratio of drug uptake in brain to plasma of Sprague-Dawley rat at 10 mg/kg, po; type: ADME, organism-based; conditions: read-out: BPR
[2] = Oral bioavailability in Sprague-Dawley rat at 10 mg/kg; type: ADME, organism-based; conditions: in vivo
How it was run: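 Plasma PK after 1 mg/kg i.v. and 10 mg/kg p.o.; %F from both routes. Rat: male Sprague-Dawley, oral 0.5% methylcellulose suspension, i.v. 20% NMP/20% ethanol/60% PEG 200, n = 3. Dog oral: Tween 80 2.5 μL/mL + 0.5% MC suspension. Monkey oral: same Tween/MC suspension; i.v. 10% NMP/10% ethanol/10% PEG/70% PEG200-water premix.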

[3] = Apparent passive permeability of the compound by PAMPA; type: ADME
How it was run: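 Passive permeability by PAMPA, using a 2% lecithin in dodecane membrane. Run in triplicate.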

[4] = Tmax in cynomolgus monkey at 10 mg/kg, po; type: ADME, organism-based, Macaca fascicularis; conditions: in vivo
How it was run: (§1)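 Tmax from oral 10 mg/kg dosing. Rat: male Sprague-Dawley, 0.5% MC suspension, n = 3. Guinea pig: 20% NMP + 0.5% MC suspension, n = 3. Dog and monkey: 2.5 μL/mL Tween 80 + 0.5% MC suspension.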

[5] = Tmax in Beagle dog at 10 mg/kg, po; type: ADME, organism-based, Canis lupus familiaris; conditions: in vivo; how it was run: as §1
[6] = Half life in Sprague-Dawley rat at 10 mg/kg, po; type: ADME, organism-based; conditions: in vivo
How it was run: (§2)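 Half-life calculated from plasma profiles after oral dosing at 10 mg/kg. Rat: male Sprague-Dawley, 0.5% methylcellulose suspension, n = 3. Dog and cynomolgus monkey: Tween 80 (2.5 μL/mL) + 0.5 (w/v) MC suspension.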

[7] = Apparent volume of distribution in cynomolgus monkey at 1 mg/kg, iv; type: ADME, organism-based, Macaca fascicularis; conditions: in vivo, read-out: Vz
How it was run: (§3)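 Intravenous dose of 1 mg/kg; clearance and Vz derived from the i.v. arm. Rat (male Sprague-Dawley) vehicle 20% NMP + 20% ethanol + 60% PEG 200, mean ± SD (n = 3). Dog vehicle 20% NMP + 20% EtOH + 10% PG + 50% PEG 200:water (3:2). Monkey vehicle 10% NMP + 10% ethanol + 10% PEG + 70% PEG200:water (3:2).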

[8] = biological target: T1, Prostaglandin E synthase (Macaca fascicularis) (UniProt Q6PWL6); test: Inhibition of mPGES1 in rhesus monkey whole blood assessed as reduction in LPS-induced PGE2 production at 10 uM measured after 20 to 24 hrs relative to control; conditions: Macaca mulatta
T1 sequence (whole entry): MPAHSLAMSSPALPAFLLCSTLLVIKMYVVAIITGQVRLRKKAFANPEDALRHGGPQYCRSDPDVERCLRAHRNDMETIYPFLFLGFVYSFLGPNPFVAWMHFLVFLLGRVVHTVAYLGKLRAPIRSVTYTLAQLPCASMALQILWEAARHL
How it was run: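 Rhesus monkey whole blood stimulated with LPS; PGE2 inhibition measured relative to vehicle control […]. At least two experiments, each in duplicate; run by an external contract lab.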

[9] = Cmax in cynomolgus monkey at 10 mg/kg, po; type: ADME, organism-based, Macaca fascicularis; parameters: dose 10 mg/kg, route oral; conditions: in vivo
How it was run: (§4)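 Single oral dose of 10 mg/kg. Cmax and AUC0-24 taken from the oral arm. Rat: male Sprague-Dawley, dosed in 0.5% methylcellulose suspension, mean ± SD (n = 3). Guinea pig: 20% NMP + 0.5% MC suspension, mean ± SD (n = 3). Dog and cynomolgus monkey: 2.5 μL/mL Tween 80 + 0.5 (w/v) MC suspension.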

[10] = Ratio of drug uptake in brain to plasma of cynomolgus monkey at 10 mg/kg, po; type: ADME, organism-based, Macaca fascicularis; conditions: read-out: BPR
[11] = biological target: T2, Prostaglandin E synthase (Homo sapiens, UniProt O14684); test: Inhibition of mPGES1 in human A549 cells assessed as reduction in IL-1beta-induced PGE2 production preincubated for 30 mins followed by incubation with IL-1beta for 16 to 20 hrs measured after 10 mins by HTRF assay; type: cell-based
T2 sequence (O14684 whole entry): T1 sequence (whole entry) with A7V, L108V, V112A

[12] = Cmax in Beagle dog at 10 mg/kg, po; type: ADME, organism-based, Canis lupus familiaris; parameters: dose 10 mg/kg, route oral; conditions: in vivo; how it was run: as §4
[13] = Apparent volume of distribution in Beagle dog at 1 mg/kg, iv; type: ADME, organism-based, Canis lupus familiaris; conditions: in vivo, read-out: Vz; how it was run: as §3
[14] = biological target: T3, Prostaglandin E synthase (Canis lupus familiaris, UniProt A0SYQ0); test: Inhibition of mPGES1 in dog whole blood assessed as reduction in LPS-induced PGE2 production measured after 20 to 24 hrs
T3 sequence (A0SYQ0 whole entry): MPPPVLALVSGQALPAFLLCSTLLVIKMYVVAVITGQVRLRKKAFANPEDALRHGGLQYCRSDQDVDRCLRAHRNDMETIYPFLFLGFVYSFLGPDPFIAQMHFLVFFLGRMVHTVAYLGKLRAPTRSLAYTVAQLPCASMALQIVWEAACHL
How it was run: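 Dog whole blood stimulated with LPS. […] At least two experiments, each in duplicate; run by an external contract lab.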

[15] = biological target: T4, Cytosolic phospholipase A2 (Homo sapiens) (UniProt P47712); test: Inhibition of cPLA2 (unknown origin) at 10 uM relative to control
T4 sequence (whole entry): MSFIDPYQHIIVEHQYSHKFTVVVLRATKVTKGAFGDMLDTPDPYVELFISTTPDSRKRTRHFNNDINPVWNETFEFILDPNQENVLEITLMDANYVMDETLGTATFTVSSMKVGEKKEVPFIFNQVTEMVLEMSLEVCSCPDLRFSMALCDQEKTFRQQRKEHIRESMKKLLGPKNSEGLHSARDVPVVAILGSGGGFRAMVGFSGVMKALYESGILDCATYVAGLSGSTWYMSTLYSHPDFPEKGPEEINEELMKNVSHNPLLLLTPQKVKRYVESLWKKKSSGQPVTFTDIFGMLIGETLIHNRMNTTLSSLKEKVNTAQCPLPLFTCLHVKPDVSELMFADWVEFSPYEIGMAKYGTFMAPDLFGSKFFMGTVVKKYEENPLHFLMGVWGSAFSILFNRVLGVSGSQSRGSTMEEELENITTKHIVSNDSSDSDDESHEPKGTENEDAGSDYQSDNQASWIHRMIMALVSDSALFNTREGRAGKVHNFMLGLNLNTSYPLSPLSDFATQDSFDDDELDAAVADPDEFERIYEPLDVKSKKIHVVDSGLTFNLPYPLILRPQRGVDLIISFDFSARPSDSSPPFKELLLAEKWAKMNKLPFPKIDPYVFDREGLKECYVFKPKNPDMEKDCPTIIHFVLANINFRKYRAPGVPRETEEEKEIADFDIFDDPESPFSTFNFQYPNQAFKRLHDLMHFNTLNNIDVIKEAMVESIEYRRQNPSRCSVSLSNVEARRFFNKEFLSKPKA
How it was run: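 Selectivity panel against other prostanoid-pathway enzymes. % inhibition values are means of at least two experiments, each in duplicate.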

[16] = Half life in Beagle dog at 10 mg/kg, po; type: ADME, organism-based, Canis lupus familiaris; conditions: in vivo; how it was run: as §2
[17] = biological target: Prostaglandin F synthase (Homo sapiens); test: Inhibition of human PGF synthase assessed as decrease in PGF2alpha production

Row | Kp [1] | bioavailability [2] | Papp [3] | Tmax [4] | Tmax [5] | half-life [6] | Vd [7] | inhibition [8] | Cmax [9] | Kp [10] | IC50 [11] | Cmax [12] | Vd [13] | IC50 [14] | inhibition [15] | half-life [16] | IC50 [17] | Structure (SMILES)
1 | 0.16 | 43% | 0.63 ×10⁻⁶ cm/s | 6 h | 12 h | 2.7 h | 4.1 L/kg | 37% | 323 ng/mL | 0.37 | 4.1 nM | 336 ng/mL | 5.4 L/kg | 3540 nM | 4.3% | 17 h | – | CC1(C)Cc2c(c(C(=O)Nc3ccc(C(F)(F)F)cn3)cc3nc(Nc4c(Cl)cccc4Cl)[nH]c23)O1
2 | 0.18 | 91% | 0.33 ×10⁻⁶ cm/s | 24 h | 12 h | 4 h | 1.83 L/kg | 50.4% | 680 ng/mL | 0.32 | 14 nM | 492 ng/mL | 1.94 L/kg | 6220 nM | – | 14.4 h | 2320 nM | CC1(C)Cc2c(c(C(=O)Nc3ccc(F)c(C(F)(F)F)c3)cc3nc(Nc4c(F)cccc4Cl)[nH]c23)O1
3 | – | – | – | – | – | – | – | – | – | – | 3 nM | – | – | – | 10.6% | – | 3180 nM | Cn1c(Nc2c(F)cccc2Cl)nc2cc(C(=O)Nc3cccc(C(F)(F)F)c3)c3c(c21)CC(C)(C)O3
4 | – | – | 0.62 ×10⁻⁶ cm/s | – | – | – | – | – | – | – | 9.6 nM | – | – | – | 22.9% | – | 2470 nM | CC1(C)Cc2c(c(C(=O)Nc3cc(C(F)(F)F)ccc3F)cc3nc(Nc4c(F)cccc4Cl)[nH]c23)O1
5 | 0.04 | 14% | 1.34 ×10⁻⁶ cm/s | 12 h | 8 h | 7 h | 2.1 L/kg | 48.2% | 499 ng/mL | 0.16 | 30 nM | 843 ng/mL | 9.17 L/kg | 3030 nM | 5.1% | 20 h | – | Cc1cccc(Cl)c1Nc1nc2cc(C(=O)Nc3cc(C(F)(F)F)ccc3F)c3c(c2[nH]1)CC(C)(C)O3
